Data from PMC9605878 (Cell Chemical Biology, 2022).
In brackets after ≈: the same amount, converted by molar mass. Like-named read-outs stand apart in the source and are kept apart here. Values belong to the compound of their own block, whether it stands above or below them.

Legend:
S. aureus strain RN6390B = test: S. aureus MIC, broth microdilution; assay type: cell-based, Staphylococcus aureus
Outline: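 Broth microdilution MIC in Müller–Hinton broth at 37°C; S. aureus also tested in MHB containing 10% FBS.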

Staphylococcal cells = test: Dissipation of transmembrane potential; assay type: cell-based, Staphylococcus aureus; conditions: 10 μM test compound
Outline: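 Staphylococcal cells suspended in 50 mM potassium phosphate buffer, pH 7, with 5 μM DiSC3(5). Fluorescence (ex 650, em 680 nm) monitored over 200 s. Test compound (10 μM) added once signal stabilised. Valinomycin (5 μM) then added for complete depolarisation. Novobiocin and chloramphenicol (10 μg/ml) served as negative controls. Three independent repeats, representative traces.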

S. aureus membranes [1] = test: Membrane dipole potential; assay type: binding, Staphylococcus aureus; conditions: for change in membrane dipole potential: fixed concentration 40 μM, fluorescence ratio R(460/520)
Outline: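 Isolated S. aureus membranes labelled with the dipole-potential probe di-8-ANEPPS. Dipole potential change followed as fluorescence ratio R(460/520), at a fixed 40 μM per compound. Kd obtained from binding curves versus compound concentration by the dual-wavelength ratiometric method, with methanol included. Mean of three independent experiments ±SD.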

PqsR = conditions: read-out: PqsR IC50; ref Ilangovan et al., 2013; cited from earlier work
[2] = test system: defibrinated rabbit red blood cells; test: Haemolytic activity; assay type: cell-based
Outline: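 Defibrinated rabbit blood incubated in PBS for 60 min with test compound or Triton X-100 (positive control). Samples pelleted and supernatant A543 measured. Percent haemolysis calculated relative to the Triton X-100 control.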

Chrome azurol S = assay type: physicochemical; conditions: 50 μM, PBS pH 7.4
Outline: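 PBS (pH 7.4) with test compound (50 μM), or without it as reference, mixed with an equal volume of CAS assay solution. A630 read after 15 min at room temperature. Siderophore units = […].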

[3] = test system: S. aureus strain USA300 JE2; test: Membrane permeabilization; assay type: cell-based, Staphylococcus aureus; conditions: 10 μM, relative to nisin 0.6 μM
Outline: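 USA300 JE2 grown overnight in CYGP, washed in 100 mM phosphate buffer pH 7, resuspended to OD600 0.1 and exposed to test compound for 1 h at 37°C. Nisin (0.6 μM) used as positive control. Cell-free supernatant ATP measured by luminescence kit. For PI uptake, cells held in phosphate buffer pH 7 with PI (10 μg/ml), 10 min dark at RT, washed, then read (ex 575/em 630 nm). Mean of three experiments ±SD.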

S. aureus membranes [4] = conditions: read-out: Kd (membrane-active agent); ref Murray et al., 2014; cited from earlier work
[5] = test system: P. aeruginosa PAO1 in mixed biofilm with S. aureus SH1000; test: Mixed-species biofilm, P. aeruginosa component; assay type: cell-based, Pseudomonas aeruginosa; conditions: tobramycin alone (100 μg/mL, 4 h)
Outline: (§1)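 GFP-tagged S. aureus SH1000 and mCherry-tagged P. aeruginosa PAO1 grown 16 h in RPMI-1640, diluted 1:100, regrown to OD600 ~0.5, then diluted to OD600 0.1 and 0.01 respectively. S. aureus seeded on glass coverslips for 1 h static, then P. aeruginosa added (10:1). Test compound (100 μM) or DMSO added; 48 h at 37°C. Where required, tobramycin (100 μg/mL) added for a further 4 h. Confocal imaging, biomass quantified per species; 3 experiments ±SD.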

[6] = test system: S. aureus SH1000 in mixed biofilm with P. aeruginosa PAO1; test: Mixed-species biofilm, S. aureus component; assay type: cell-based, Staphylococcus aureus; conditions: tobramycin alone (100 μg/mL, 4 h)
Outline: as §1

[7] = S. aureus RN6390B, broth microdilution

- MIC (S. aureus strain RN6390B; [7]): >100 µM
Structure (SMILES): CCCCCCCCCc1nc2cc(F)ccc2c(=O)n1OC [Compound 39]

- MIC (S. aureus strain RN6390B; [7]): >100 µM
Structure (SMILES): CCCCCCCc1nc2ccccc2c(=O)n1N [Compound 8]

- change in membrane dipole potential (S. aureus membranes [1]): increased
- MIC (S. aureus strain RN6390B; [7]): >100 µM
Structure (SMILES): CCCCCCCCCc1nc2cc(Cl)ccc2c(=O)n1N [Compound 19]
- DiSC3(5) fluorescence / transmembrane potential (Staphylococcal cells): does not increase fluorescence
- IC50 (PqsR): 5 µM
- hemolytic activity [2]: not hemolytic

- MIC (S. aureus strain RN6390B; [7]): >100 µM
- MIC (S. aureus strain RN6390B; Staphylococcus aureus, RN6390B): > 100 µM
Structure (SMILES): CCCCCCCCCc1nc2cc(Cl)ccc2c(=O)n1CCO [Compound 45, 7-Chloro-3-(2-hydroxyethyl)-2-n-nonylquinazolin-4(3H)-one]

- iron-chelating properties (Chrome azurol S): sequestered iron
Structure (SMILES): CCCCCCCc1[nH]c2ccccc2c(=O)c1O [PQS, 2-Heptyl-3-hydroxy-4(1H)-quinolone]

- MIC (S. aureus strain RN6390B; Staphylococcus aureus, RN6390B): > 100 µM
Structure (SMILES): CCCCCCCCCc1nc2cc(Cl)ccc2c(=O)[nH]1 [Compound 4, 7-Chloro-2-n-nonylquinazolin-4(3H)-one]

- MIC (S. aureus strain RN6390B; Staphylococcus aureus, RN6390B): > 100 µM
Structure (SMILES): CCCCCCCCCC1Nc2ccccc2S(=O)(=O)N1 (stereo not shown) [Compound 6, 3-n-Nonyl-3,4-dihydro-2H-benzo[e][1,2,4]thiadiazine 1,1-dioxide]
- S. aureus growth-inhibitory activity (S. aureus strain RN6390B): inactive

- MIC (S. aureus strain RN6390B; [7]): >100 µM
Structure (SMILES): CCCCCCCCCc1nc2cc(F)c(F)cc2c(=O)n1N [Compound 22]

- MIC (S. aureus strain RN6390B; [7]): >100 µM
Structure (SMILES): CCCCCc1nc2ccccc2c(=O)n1N [Compound 7]

- MIC (S. aureus strain RN6390B; Staphylococcus aureus, RN6390B): > 100 µM
Structure (SMILES): Cc1nc2ccccc2c(=O)n1N [Compound 17, 3-Amino-2-methylquinazolin-4(3H)-one]

- change in membrane dipole potential (S. aureus membranes [1]): little impact
- MIC (S. aureus strain RN6390B; [7]): >100 µM
Structure (SMILES): CCCCCCCCCc1nc2ccccc2c(=O)[nH]1 [Compound 2]

- MIC (S. aureus strain RN6390B; [7]): >100 µM
Structure (SMILES): CCCCCCCCCc1nc2cc(F)ccc2c(=O)n1N [Compound 18]

- change in membrane dipole potential (S. aureus membranes [1]): greatest changes in dipole potential
- Kd (S. aureus membranes [1]; read-out: Kd (membrane binding), binding curves, di-8-ANEPPS): 5.2 ± 0.3 µM
- MIC (S. aureus strain RN6390B; Staphylococcus aureus, RN6390B): 12.5 µM (≈ 4.72 µg/mL)
Structure (SMILES): CCCCCCCCCc1nc2cc(Cl)ccc2c(=O)n1CCCCN [Compound 35, 3-(4-Aminobutyl)-7-chloro-2-n-nonylquinazolin-4(3H)-one]
- DiSC3(5) fluorescence / transmembrane potential (Staphylococcal cells): increase in fluorescence
- cellular ATP loss and PI uptake [3]: significant cellular ATP loss alongside the reciprocal uptake of PI

Structure (SMILES): CCCCCCCCCCCCCC(=O)C1=C(O)COC1=O [Compound C14-TOA, 3-tetradecanoyltetronic acid]
- Kd (S. aureus membranes [4]): 4 µM

- change in membrane dipole potential (S. aureus membranes [1]): little impact
Structure (SMILES): CCCCCCCCCc1[nH]c2ccccc2c(=O)c1O [Compound C9-PQS, reference compound]

- MIC (S. aureus strain RN6390B; [7]): >100 µM
Structure (SMILES): CCCCCCCc1nc2ccccc2c(=O)[nH]1 [Compound 1]

Structure (SMILES): NC[C@H]1O[C@H](O[C@H]2[C@H](O)[C@@H](O[C@H]3O[C@H](CO)[C@@H](O)[C@H](N)[C@H]3O)[C@H](N)C[C@@H]2N)[C@H](N)C[C@@H]1O [tobramycin]
- reduction of P. aeruginosa biomass [5]: ~60%
- S. aureus biomass [6]: clearly protected

- MIC (S. aureus strain RN6390B; Staphylococcus aureus, RN6390B): > 100 µM
Structure (SMILES): CCCCCCCC1Nc2ccccc2S(=O)(=O)N1 (stereo not shown) [Compound 5, 3-n-Heptyl-3,4-dihydro-2H-benzo[e][1,2,4]thiadiazine 1,1-dioxide]
- S. aureus growth-inhibitory activity (S. aureus strain RN6390B): inactive
